Data from ChEMBL document CHEMBL1149558, “Synthesis of symmetrical C- and pseudo-symmetrical O-linked disaccharide analogs for arabinosyltransferase inhibitory activity in Mycobacterium tuberculosis” (Bioorg Med Chem Lett, 2007).
In brackets after ≈: the same amount, converted by molar mass. Activity calls are given as the source filed them. The rule behind the calls is not given here.

Key:
[1] = tested on: Mycobacterium tuberculosis; test: Antimycobacterial activity against Mycobacterium tuberculosis H37Ra; assay type: functional
How it was run: (§1)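 Colorimetric broth microdilution against M. tuberculosis H37Ra (ATCC 25177) and M. avium NJ 211. Initial screen at 1.28 and 12.8 μg/mL. Activity was confirmed with […] dilutions at 16, 8 and 4 μg/mL to set the MIC.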

Mycobacterium avium [2] = test: Antimycobacterial activity against Mycobacterium avium at 12.8 ug/mL; assay type: functional, organism-based; how it was run: as §1
Mycobacterium avium [3] = test: Antimycobacterial activity against Mycobacterium avium; assay type: functional; how it was run: as §1
[4] = biological target: T1, Probable arabinosyltransferase A (Mycobacterium tuberculosis) (UniProt P9WNL9); test: Inhibition of Mycobacterium smegmatis arabinosyl transferase assessed as [14C]arabinofuranose incorporation at 3.6 mM; conditions: Mycolicibacterium smegmatis
T1 sequence (whole entry): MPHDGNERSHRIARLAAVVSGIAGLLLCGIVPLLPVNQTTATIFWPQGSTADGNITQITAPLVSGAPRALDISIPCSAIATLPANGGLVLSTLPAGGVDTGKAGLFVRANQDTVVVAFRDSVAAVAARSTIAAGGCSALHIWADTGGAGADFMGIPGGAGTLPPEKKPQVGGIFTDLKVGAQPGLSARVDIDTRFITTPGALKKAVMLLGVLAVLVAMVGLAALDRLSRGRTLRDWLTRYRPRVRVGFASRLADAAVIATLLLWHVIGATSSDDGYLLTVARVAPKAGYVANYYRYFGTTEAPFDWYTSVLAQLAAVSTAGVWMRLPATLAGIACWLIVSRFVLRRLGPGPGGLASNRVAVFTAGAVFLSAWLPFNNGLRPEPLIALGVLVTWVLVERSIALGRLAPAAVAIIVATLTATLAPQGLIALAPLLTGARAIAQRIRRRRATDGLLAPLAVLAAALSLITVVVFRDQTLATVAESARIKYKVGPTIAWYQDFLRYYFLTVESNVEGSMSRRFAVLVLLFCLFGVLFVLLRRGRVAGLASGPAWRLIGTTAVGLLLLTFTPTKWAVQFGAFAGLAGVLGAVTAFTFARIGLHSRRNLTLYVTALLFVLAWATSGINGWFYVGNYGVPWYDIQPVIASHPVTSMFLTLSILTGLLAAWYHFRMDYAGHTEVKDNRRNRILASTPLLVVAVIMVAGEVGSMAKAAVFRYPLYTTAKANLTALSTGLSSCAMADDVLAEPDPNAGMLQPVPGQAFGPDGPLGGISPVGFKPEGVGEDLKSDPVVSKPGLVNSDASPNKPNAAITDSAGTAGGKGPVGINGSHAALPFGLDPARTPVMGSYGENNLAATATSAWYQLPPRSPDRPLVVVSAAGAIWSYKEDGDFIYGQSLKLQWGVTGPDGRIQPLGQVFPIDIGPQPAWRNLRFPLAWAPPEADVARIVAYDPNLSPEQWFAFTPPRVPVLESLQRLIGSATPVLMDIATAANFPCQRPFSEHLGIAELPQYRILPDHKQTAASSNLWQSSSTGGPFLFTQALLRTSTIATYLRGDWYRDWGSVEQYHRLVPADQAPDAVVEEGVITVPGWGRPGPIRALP
How it was run: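 Cell-free competition arabinosyltransferase acceptor assay with membranes and [14C]DPA as glycosyl donor. The read-out is inhibition of [14C]Araf incorporation into the α(1→5)-linked 1-O-octyl arabinofuranosyl disaccharide acceptor at 0.4 mM. Test compounds were run at 3.6 mM, and IC50 values were also derived.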

| SMILES | MIC [1] [µg/mL] | Activity (Mycobacterium avium [2]) | MIC (Mycobacterium avium [3]) [µg/mL] | Activity [4] |
| --- | --- | --- | --- | --- |
| CC[C@@H](CO)NCCN[C@@H](CC)CO [ETHAMBUTOL] | 2 (≈ 9.79 µM) |  |  |  |
| CC(C)(C)[Si](C)(C)O[C@H]1[C@H](O[Si](C)(C)C(C)(C)C)[C@@H](CO[C@H]2O[C@H](CN=[N+]=[N-])[C@@H](O)[C@@H]2O)O[C@@H]1CN=[N+]=[N-] | 16 (≈ 27.8 µM) | inactive |  |  |
| O[C@@H]1[C@@H](OC[C@H]2O[C@H](CN(CC3CCCCC3)CC3CCCCC3)[C@@H](O)[C@@H]2O)O[C@H](CN(CC2CCCCC2)CC2CCCCC2)[C@H]1O | 8 (≈ 11.8 µM) |  | 16 (≈ 23.6 µM) | Active |
| O[C@H]1[C@H](O)[C@@H](CN(CC2CCCCC2)CC2CCCCC2)O[C@@H]1/C=C/[C@H]1O[C@H](CN(CC2CCCCC2)CC2CCCCC2)[C@@H](O)[C@@H]1O | 8 (≈ 11.9 µM) |  | 8 (≈ 11.9 µM) | Active |
| CC(C)(C)[Si](C)(C)O[C@H]1[C@H](O[Si](C)(C)C(C)(C)C)[C@@H](CN(CC2CCCCC2)CC2CCCCC2)O[C@@H]1CO[C@H]1O[C@H](CN(CC2CCCCC2)CC2CCCCC2)[C@@H](O)[C@@H]1O | > 12.8 | inactive |  |  |
| O[C@H]1[C@H](O)[C@@H](CN(CC2CCCCC2)CC2CCCCC2)O[C@@H]1CC[C@H]1O[C@H](CN(CC2CCCCC2)CC2CCCCC2)[C@@H](O)[C@@H]1O | 16 (≈ 23.6 µM) |  | 16 (≈ 23.6 µM) | Active |
